This is an account of results in PubChem BioAssay AID651583 (The Scripps Research Institute Molecular Screening Center, 2012).

Calls of active or inactive are those of the source.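 The calls were made as follows: active = Toxic to Huh-7.5 liver cells, with CC50, the dose killing half the cells, at most 24 µM; inactive = CC50 above 24 µM.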

In the experiment the test system is Huh-7.5 viability, XTT absorbance. Put plainly: viability loss in Huh-7.5 hepatoma cells – cell-based, XTT absorbance, powder samples, cytotoxicity control for HCV core dimerization inhibitor project, late-stage follow-up (AID 651583). The method in brief: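 test system = Huh-7.5 cell line, viability by mitochondrial dehydrogenase activity | schedule = overnight cell plating, 72 h compound exposure at 37 °C | detection = XTT-PMS absorbance, 450/650 nm | replicates = triplicate wells per concentration | read-out = CC50 from fitted % inhibition curve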
A general note: Tetrazolium assays rely on reduction of a dye to a coloured formazan, in cell work by metabolically active cells.
One may read the CC50 as the concentration giving 50% cytotoxicity. Turning to `Cc1ccc(Cc2c(CCc3ccccc3)nc3nc(SC(Cc4ccccc4)C(=O)NCCN4CCOCC4)nn3c2C)cc1` (stereo unspecified), the CC50 was 22.1 µM.

On to `Cc1ccc(Cc2c(C)nc3nc(SCC(=O)NCCN4CCCN(S(=O)(=O)c5ccccc5)CC4)nn3c2C)cc1`, for which the CC50 is 9.51 µM. For `Cc1ccc(Cc2c(C)nc3nc(SCC(=O)NCCN4CCCN(S(C)(=O)=O)CC4)nn3c2C)cc1` the value was 193 µM (inactive). Regarding `Cc1ccc(Cc2c(C)nc3nc(SCC(=O)NCCN4CCN(Cc5ccc(Cl)cc5)CC4)nn3c2C)cc1`, the CC50 is > 4 µM (inactive). For `Cc1ccc(Cc2c(C)nc3nc(SCC(=O)NCCN4CCOCC4)nn3c2C)cc1` the value was > 12 µM (inactive); for `Cc1ccc(Cc2c(C)nc3nc(SCC(=O)NCCN4CCN(CCc5ccccc5)CC4)nn3c2C)cc1`, > 36 µM (inactive); for `Cc1ccc(Cc2c(C)nc3nc(SCC(=O)NCCN4CCN(Cc5ccc(F)cc5)CC4)nn3c2C)cc1`, 180 µM (inactive). Next, `Cc1ccc(Cc2c(C)nc3nc(SCC(=O)NCCN4CCNCC4)nn3c2C)cc1`: 33.8 µM (inactive). For `Cc1ccc(Cc2c(C)nc3nc(SCC(=O)NCCN4CCN(S(=O)(=O)c5ccccc5)CC4)nn3c2C)cc1` the value was 37.6 µM (inactive); for `Cc1ccc(Cc2c(C)nc3nc(SCC(=O)NCCN4CCCCCC4)nn3c2C)cc1`, 42.6 µM (inactive); for `Cc1ccc(Cc2c(C)nc3nc(SCC(=O)NCCN4CCCN(S(=O)(=O)c5ccc(C)cc5)CC4)nn3c2C)cc1`, 13.8 µM.
